Experimental findings from ChEMBL document CHEMBL3608232, “Exploring the Existing Drug Space for Novel pTyr Mimetic and SHP2 Inhibitors” (ACS Med Chem Lett, 2015) are described below.

The subject of one experiment is SK-BR-3. The experiment is described as follows: Growth inhibition of human SKBR3 cells expressing ErbB2 in 3D matrigel after 5 days. The format is functional, cell-based.
Experiment [1] has as its target Receptor-type tyrosine-protein phosphatase alpha (Homo sapiens, UniProt P18433). As to the kind of experiment: Inhibition of phosphatase activity of human PTPalpha using pNPP as a substrate after 10 mins by spectrophotometer analysis.
Experiment [2] concerns the target Receptor-type tyrosine-protein phosphatase mu (Homo sapiens, UniProt P28827). As to the kind of experiment: Inhibition of phosphatase activity of human PTPmu using pNPP as a substrate after 10 mins by spectrophotometer analysis.
Experiment [3] addresses Receptor-type tyrosine-protein phosphatase F (Homo sapiens, UniProt P10586). The experiment is described as follows: Inhibition of phosphatase activity of human LAR using pNPP as a substrate after 10 mins by spectrophotometer analysis.
Experiment [4] has as its target Dual specificity protein phosphatase 3 (Homo sapiens, UniProt P51452). The experiment is described as follows: Inhibition of phosphatase activity of human VHR using pNPP as a substrate after 10 mins by spectrophotometer analysis.
For experiment [5], the target named is T1, Serine/threonine-protein phosphatase 5 (Homo sapiens, UniProt P53041).
T1 sequence (P53041 whole entry): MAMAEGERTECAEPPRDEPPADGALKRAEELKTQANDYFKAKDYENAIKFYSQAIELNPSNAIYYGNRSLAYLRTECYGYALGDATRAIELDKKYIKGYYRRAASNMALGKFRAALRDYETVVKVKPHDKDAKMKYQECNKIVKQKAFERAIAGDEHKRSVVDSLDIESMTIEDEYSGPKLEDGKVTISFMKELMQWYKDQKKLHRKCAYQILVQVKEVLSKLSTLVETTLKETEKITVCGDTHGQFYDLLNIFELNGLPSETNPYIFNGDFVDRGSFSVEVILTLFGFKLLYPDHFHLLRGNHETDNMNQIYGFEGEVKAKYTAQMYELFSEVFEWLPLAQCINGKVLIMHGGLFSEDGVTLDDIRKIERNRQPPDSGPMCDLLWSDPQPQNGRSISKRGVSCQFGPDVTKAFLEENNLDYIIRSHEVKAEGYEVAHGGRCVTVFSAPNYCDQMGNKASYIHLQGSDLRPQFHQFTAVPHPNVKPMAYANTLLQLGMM
As to the kind of experiment: Inhibition of phosphatase activity of human PP5 using pNPP as a substrate after 10 mins by spectrophotometer analysis.

Experiment [6] concerns the target T2, Tyrosine-protein phosphatase non-receptor type 11 (Homo sapiens, UniProt Q06124).
T2 sequence (Q06124 whole entry): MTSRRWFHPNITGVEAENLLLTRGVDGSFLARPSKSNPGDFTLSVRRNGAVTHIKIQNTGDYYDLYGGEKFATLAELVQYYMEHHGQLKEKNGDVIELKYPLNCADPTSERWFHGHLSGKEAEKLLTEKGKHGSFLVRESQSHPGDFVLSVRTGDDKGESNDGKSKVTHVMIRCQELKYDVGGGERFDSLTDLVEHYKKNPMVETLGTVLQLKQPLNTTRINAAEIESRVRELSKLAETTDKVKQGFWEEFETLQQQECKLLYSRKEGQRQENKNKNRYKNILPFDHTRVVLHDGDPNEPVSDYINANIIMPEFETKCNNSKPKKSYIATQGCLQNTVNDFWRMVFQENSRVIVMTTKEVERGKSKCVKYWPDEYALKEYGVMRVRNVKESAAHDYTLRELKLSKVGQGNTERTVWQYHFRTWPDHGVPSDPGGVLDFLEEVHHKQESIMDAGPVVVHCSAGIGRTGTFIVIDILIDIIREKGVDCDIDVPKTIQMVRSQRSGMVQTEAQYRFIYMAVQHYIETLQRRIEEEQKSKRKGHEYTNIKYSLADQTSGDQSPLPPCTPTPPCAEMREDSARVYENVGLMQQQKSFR
The experiment is described as follows: Competitive inhibition of phosphatase activity of SHP2 (unknown origin) using pNPP as a substrate Lineweaver-Burk plot analysis. Put shortly: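 SHP2-catalysed hydrolysis of para-nitrophenyl phosphate measured with inhibitor at 0, 0.25, 0.5 and 0.75 μM. Inhibition mode assigned from a Lineweaver–Burk (double-reciprocal) plot.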

For the next experiment, the system named is NCI-H1975. The experiment is described as follows: Cytotoxicity against human NCI-H1975 cells by MTT assay. The format is functional, cell-based. Background: Tetrazolium dyes change colour on reduction, which living cells bring about.
The next experiment deals with MDA-MB-231. As to the kind of experiment: Cytotoxicity against human MDA-MB-231 cells by MTT assay. Format: functional, cell-based.
In experiment [7] the target is T3, Tyrosine-protein phosphatase non-receptor type 11 (Homo sapiens) (UniProt Q06124).
T3 sequence (whole entry): T2 sequence (Q06124 whole entry)
The experiment is described as follows: Inhibition of SHP2 in human NCI-H1975 cells assessed as reduction of EGF-induced ERK1/2 activation at 40 uM after 60 mins relative to control. Format: cell-based. Put shortly:
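H1975 cells were stimulated with EGF and ERK1/2 and paxillin phosphorylation was assessed by immunoblot. Band intensities were quantified, and pERK1/2/total ERK1/2 or pPaxillin(Y118)/total paxillin ratios were normalized to the reference. Blots are representative of at least two independent experiments, with quantified values given as mean ± SD.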

Experiment [8] deals with T3, Tyrosine-protein phosphatase non-receptor type 11 (Homo sapiens). As to the kind of experiment: Inhibition of SHP2 in human NCI-H1975 cells assessed as increase in EGF-induced paxillin phosphorylation at Y118 at 40 uM after 60 mins relative to control.

Sequence of Dual specificity protein phosphatase 3 (P51452 whole entry): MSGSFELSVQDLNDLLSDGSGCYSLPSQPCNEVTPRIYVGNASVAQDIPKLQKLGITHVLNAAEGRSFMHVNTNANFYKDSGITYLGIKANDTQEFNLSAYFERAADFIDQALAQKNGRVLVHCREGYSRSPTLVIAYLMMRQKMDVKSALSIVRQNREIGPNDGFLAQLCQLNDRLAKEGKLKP
Sequence of Receptor-type tyrosine-protein phosphatase F (P10586 whole entry): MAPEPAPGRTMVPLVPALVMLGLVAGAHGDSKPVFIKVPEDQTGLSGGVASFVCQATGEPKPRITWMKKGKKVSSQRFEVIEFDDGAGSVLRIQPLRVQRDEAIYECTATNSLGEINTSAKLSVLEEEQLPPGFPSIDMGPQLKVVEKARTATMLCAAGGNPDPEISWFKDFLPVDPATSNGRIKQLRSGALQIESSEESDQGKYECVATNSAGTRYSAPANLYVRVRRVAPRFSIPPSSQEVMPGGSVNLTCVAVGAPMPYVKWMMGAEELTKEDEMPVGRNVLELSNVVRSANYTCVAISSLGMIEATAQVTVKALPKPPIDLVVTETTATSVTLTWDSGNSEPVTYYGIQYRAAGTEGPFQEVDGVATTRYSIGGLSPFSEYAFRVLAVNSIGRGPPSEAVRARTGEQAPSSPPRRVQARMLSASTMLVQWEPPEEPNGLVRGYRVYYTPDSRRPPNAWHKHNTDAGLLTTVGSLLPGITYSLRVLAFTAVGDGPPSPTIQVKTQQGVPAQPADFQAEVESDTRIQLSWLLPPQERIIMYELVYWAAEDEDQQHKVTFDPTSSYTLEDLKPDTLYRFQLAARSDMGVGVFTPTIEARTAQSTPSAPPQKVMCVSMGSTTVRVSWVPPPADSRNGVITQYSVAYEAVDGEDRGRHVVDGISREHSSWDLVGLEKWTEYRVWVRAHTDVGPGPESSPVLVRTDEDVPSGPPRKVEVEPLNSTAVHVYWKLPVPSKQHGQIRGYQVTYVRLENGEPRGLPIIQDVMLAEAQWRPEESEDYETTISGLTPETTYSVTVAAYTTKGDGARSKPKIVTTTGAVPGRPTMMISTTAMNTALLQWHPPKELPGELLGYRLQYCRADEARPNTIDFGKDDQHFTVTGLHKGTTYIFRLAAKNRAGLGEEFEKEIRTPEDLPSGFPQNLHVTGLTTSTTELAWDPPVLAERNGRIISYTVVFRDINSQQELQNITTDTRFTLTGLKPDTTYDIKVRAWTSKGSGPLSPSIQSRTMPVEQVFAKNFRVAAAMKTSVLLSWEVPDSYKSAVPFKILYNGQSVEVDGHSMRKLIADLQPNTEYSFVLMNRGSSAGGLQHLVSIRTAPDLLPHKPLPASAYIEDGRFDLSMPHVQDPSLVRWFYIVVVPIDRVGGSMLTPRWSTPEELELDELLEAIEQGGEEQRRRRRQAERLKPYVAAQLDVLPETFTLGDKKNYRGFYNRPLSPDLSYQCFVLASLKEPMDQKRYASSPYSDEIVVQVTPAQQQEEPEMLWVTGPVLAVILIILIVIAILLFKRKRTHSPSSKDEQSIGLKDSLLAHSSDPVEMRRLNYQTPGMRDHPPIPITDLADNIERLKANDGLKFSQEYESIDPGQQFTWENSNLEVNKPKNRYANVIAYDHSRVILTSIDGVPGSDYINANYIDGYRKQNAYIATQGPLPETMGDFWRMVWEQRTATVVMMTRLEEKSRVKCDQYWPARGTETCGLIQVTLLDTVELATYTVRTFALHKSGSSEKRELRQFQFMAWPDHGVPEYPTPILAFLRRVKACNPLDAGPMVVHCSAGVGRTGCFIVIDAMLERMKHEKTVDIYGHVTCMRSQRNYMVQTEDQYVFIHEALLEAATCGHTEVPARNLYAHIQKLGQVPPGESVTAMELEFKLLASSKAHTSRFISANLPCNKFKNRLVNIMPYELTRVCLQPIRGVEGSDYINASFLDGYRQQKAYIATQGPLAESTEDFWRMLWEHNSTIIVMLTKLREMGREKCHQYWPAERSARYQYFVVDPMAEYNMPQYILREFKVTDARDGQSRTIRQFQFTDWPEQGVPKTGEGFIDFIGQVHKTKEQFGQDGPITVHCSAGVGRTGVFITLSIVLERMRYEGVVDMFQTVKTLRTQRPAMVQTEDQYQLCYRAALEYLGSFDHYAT
Sequence of Receptor-type tyrosine-protein phosphatase alpha (P18433 whole entry): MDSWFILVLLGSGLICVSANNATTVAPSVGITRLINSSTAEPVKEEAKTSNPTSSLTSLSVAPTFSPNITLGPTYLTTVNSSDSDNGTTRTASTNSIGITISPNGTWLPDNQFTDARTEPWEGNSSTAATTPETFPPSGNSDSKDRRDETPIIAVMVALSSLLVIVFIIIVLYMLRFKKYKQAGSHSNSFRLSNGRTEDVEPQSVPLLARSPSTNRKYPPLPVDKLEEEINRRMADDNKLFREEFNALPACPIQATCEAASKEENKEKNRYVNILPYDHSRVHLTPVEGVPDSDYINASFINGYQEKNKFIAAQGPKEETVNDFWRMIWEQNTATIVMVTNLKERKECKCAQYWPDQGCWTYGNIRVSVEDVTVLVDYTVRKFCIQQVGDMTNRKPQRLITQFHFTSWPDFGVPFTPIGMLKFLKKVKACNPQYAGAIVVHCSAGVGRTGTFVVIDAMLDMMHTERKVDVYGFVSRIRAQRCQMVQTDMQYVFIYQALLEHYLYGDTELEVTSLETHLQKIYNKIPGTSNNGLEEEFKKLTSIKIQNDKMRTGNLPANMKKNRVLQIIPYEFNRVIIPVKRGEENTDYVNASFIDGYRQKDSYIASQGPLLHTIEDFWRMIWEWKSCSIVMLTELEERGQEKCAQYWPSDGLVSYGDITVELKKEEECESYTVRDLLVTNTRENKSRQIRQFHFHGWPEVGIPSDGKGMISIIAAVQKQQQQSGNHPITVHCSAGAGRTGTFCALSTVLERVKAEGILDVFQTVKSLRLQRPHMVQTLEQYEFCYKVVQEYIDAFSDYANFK
Sequence of Receptor-type tyrosine-protein phosphatase mu (P28827 whole entry): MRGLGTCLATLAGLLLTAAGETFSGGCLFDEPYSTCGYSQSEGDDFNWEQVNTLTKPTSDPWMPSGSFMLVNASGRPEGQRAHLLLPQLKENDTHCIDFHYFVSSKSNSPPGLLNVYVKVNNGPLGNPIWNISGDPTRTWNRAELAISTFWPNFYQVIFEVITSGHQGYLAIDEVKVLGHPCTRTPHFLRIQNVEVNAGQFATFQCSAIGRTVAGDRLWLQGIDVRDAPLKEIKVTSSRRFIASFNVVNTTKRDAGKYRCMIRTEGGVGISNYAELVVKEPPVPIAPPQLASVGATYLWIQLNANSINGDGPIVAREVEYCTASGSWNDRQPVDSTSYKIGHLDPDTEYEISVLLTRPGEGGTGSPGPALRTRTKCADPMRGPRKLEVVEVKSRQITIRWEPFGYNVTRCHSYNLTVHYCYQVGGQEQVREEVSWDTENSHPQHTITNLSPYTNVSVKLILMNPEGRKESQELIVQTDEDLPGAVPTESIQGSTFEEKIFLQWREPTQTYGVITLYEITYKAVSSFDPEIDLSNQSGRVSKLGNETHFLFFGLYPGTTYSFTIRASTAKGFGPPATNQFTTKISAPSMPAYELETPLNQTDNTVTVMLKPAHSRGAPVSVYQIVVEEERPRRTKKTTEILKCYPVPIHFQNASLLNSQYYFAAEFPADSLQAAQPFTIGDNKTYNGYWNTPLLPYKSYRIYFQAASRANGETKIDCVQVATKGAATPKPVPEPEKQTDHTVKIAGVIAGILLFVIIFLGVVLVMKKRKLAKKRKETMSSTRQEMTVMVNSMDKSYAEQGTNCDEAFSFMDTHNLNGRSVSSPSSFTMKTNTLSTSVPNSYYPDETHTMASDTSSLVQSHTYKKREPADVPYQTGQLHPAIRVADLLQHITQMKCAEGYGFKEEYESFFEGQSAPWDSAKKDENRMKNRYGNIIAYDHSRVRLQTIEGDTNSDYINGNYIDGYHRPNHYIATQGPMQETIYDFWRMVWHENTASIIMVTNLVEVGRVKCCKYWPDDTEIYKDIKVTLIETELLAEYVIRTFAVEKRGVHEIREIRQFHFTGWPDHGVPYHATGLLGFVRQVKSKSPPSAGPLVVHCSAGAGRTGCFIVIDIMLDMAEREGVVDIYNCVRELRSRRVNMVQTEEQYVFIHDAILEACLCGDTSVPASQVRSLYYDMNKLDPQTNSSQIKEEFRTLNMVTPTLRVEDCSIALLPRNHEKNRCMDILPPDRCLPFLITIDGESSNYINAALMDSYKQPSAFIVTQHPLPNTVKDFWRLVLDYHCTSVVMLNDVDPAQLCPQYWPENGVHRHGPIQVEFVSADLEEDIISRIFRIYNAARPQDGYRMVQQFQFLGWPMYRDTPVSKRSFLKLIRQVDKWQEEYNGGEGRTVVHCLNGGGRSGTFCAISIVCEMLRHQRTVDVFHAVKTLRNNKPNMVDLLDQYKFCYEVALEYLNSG

On to `O=C(Nc1ccc(I)cc1)C(=O)Nc1ccc(NC(=O)C(c2ccccc2)S(=O)(=O)O)cc1` (stereo not drawn), for which, in the experiment on SK-BR-3, the “growth inhibition (GI)” value was “Dose-dependent effect”. Besides, the IC50 in [1], in [2], in experiment [3], in experiment [4] and in experiment [5] was over 50 µM in each case. Also, in [6], the Ki amounted to 0.51 µM. Also, the Activity entry with NCI-H1975 and in the experiment with MDA-MB-231 was “Dose-dependent effect” each time. Also, the figures for the fold change (FC) in experiment [7] and in [8] were 0.6 and 1.3, respectively.

Regarding `O=C(Nc1ccc(NC(=O)C(c2ccccc2)S(=O)(=O)O)cc1)C(=O)Nc1ccc(-c2ccccc2)cc1` (stereo not drawn), the IC50 in [1], in experiment [2], in experiment [3], in experiment [4] and in [5] was over 50 µM each time. For the same molecule, the Activity result in the experiment with NCI-H1975 and in the experiment with MDA-MB-231 was “Dose-dependent effect” throughout.

For orientation: IC50 means the concentration at which inhibition is half-maximal. A high value points to a need for much substance. A word on the Ki: it is the equilibrium dissociation constant of an inhibitor or competing ligand from its target. High values mean a looser hold on the target, low ones a stronger hold on the target.
